Measured values gathered from unrelated publications.
PRSS1: Serine protease 1 (PRSS1, Homo sapiens, UniProt P07477)
PDPK1: 3-phosphoinositide-dependent protein kinase 1 (PDPK1, Homo sapiens, UniProt O15530)

CCC(C(=O)Nc1cc(NC2CCOCC2)ccc1C)n1cc(Br)cc2nc(SCc3ccc(F)cc3)nc1-2 (centres unmarked)  IC50 (PRSS1; enzyme activity, inhibitor): > 100 µM
CC[C@H](C)[C@H](NC(=O)[C@H](CO)NC(=O)CNC(=O)[C@@H](NC(=O)[C@@H](NC(=O)[C@@H](NC(=O)CN)[C@@H](C)O)C(C)C)[C@@H](C)O)C(=O)N[C@@H](CC(C)C)C(=O)N[C@H](C(=O)N1CCC[C@H]1C(=O)N[C@H](C(=O)N[C@@H](CC(=O)O)C(=O)N[C@@H](Cc1ccc(O)cc1)C(=O)NCC(=O)N[C@H]1CSSC[C@@H](C(=O)N[C@@H](CO)C(=O)N[C@H](C(=O)N[C@@H](C)C(=O)N[C@@H](CCSC)C(=O)N[C@@H](Cc2ccc(O)cc2)C(=O)NCC(=O)NCC(=O)N[C@H](C(=O)N[C@H](C(=O)N[C@@H](CC(=O)O)C(=O)N2CCC[C@H]2C(=O)N[C@H](C(=O)N[C@@H](CCCNC(=N)N)C(=O)N[C@@H](Cc2ccccc2)C(=O)N2CCC[C@H]2C(=O)N[C@@H](CC(N)=O)C(=O)N[C@@H](C)C(=O)N[C@@H](Cc2c[nH]c3ccccc23)C(=O)N[C@@H](CCCNC(=N)N)C(=O)N[C@@H](CCC(=O)O)C(=O)N[C@@H](CC(C)C)C(=O)O)[C@@H](C)CC)[C@@H](C)CC)C(C)C)C(C)C)NC(=O)[C@H](CC(C)C)NC(=O)[C@H](Cc2ccccc2)NC(=O)[C@@H]2CCCN2C(=O)[C@H](CC(N)=O)NC(=O)[C@H](Cc2ccccc2)NC1=O)[C@@H](C)CC)[C@@H](C)O  IC50 (Chymotrypsinogen A (Bos taurus, UniProt P00766); enzyme activity, inhibitor, fluorescence): > 100 µM
O=C(O)C(F)(F)C(F)(F)C(F)(F)C(F)(F)C(F)(F)C(F)(F)C(F)(F)F  IC50 (Aldo-keto reductase family 1 member C1 (AKR1C1, Homo sapiens, UniProt Q04828); enzyme activity, inhibitor): ≥ 50 µM
COC(=O)c1cc(N(C)C(=O)c2ccn3ncc(-c4ccc(C(=O)O)cc4)c3c2)ccc1Cl  IC50 (PDPK1; enzyme activity, inhibitor): > 30 µM
O=C(O)[C@H]1/C(=C/CO)O[C@@H]2CC(=O)N21  IC50 (Carbapenem-hydrolyzing beta-lactamase KPC (KPC-2, Klebsiella pneumoniae, UniProt Q9F663); enzyme activity, inhibitor, absorbance; pH 7, with preincubation): 249 µM
CCC(C(=O)Nc1cc(NC2CCNC2)ccc1C)n1cc(Br)cc2nc(SCc3ccc(F)cc3)nc1-2 (centres unmarked)  IC50 (PRSS1; enzyme activity, inhibitor): > 100 µM
C=CCc1ccc(OC)cc1  EC50 (OR8H1 (Homo sapiens, UniProt Q8NGG4); cAMP, agonist, luciferase): > 600 µM
CNC(=O)c1ccc(-c2cnn3ccc(C(=O)N(C)c4ccc(Cl)c(C(=O)O)c4)cc23)cc1  IC50 (PDPK1; enzyme activity, inhibitor): > 30 µM
